Assays:
[1] = test system: HeLa; assay: Antiproliferative activity against human HeLa cells incubated for 2 days by MTT assay; format: functional, cell-based; settings: 48 h
Summary of the method: (§1)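 MTT assay. Cells seeded at 3 × 10³/well (HeLa, A549, HMEC-1, HEK-293) or 5 × 10³/well (HT-29, MCF-7) in their growth media with serial compound dilutions from 10 mM DMSO stocks. Incubated 2 days at 37 °C, 5% CO₂, then MTT added for 3 h and formazan dissolved in DMSO. A540 read and viability expressed versus untreated cells. IC₅₀ determined graphically; three independent experiments.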

[2] = molecular target: Programmed cell death 1 ligand 1 (Homo sapiens) (UniProt Q9NZQ7); assay: Binding affinity to PDL1 (unknown origin) assessed as change in melting temperature at 100 uM by fluorescence based real time RT-PCR analysis
Chain of Programmed cell death 1 ligand 1 (Homo sapiens) (Q9NZQ7 whole entry): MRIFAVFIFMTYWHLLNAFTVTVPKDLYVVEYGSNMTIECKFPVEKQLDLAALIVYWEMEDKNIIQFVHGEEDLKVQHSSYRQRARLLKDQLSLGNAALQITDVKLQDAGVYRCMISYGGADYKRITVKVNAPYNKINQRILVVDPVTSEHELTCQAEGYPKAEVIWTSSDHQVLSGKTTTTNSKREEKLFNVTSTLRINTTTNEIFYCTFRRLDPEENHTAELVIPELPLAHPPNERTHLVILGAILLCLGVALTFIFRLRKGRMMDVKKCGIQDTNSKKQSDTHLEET

[3] = test system: A549; assay: Antiproliferative activity against human A549 cells incubated for 2 days by MTT assay; format: functional, cell-based; settings: A549, 48 h; summary of the method: as §1
[4] = test system: HT-29; assay: Antiproliferative activity against human HT-29 cells incubated for 2 days by MTT assay; format: functional, cell-based; settings: HT-29, 48 h; summary of the method: as §1
[5] = test system: HEK293; assay: Antiproliferative activity against HEK293 cells incubated for 2 days by MTT assay; format: cell-based; settings: Homo sapiens, HEK293, 48 h; summary of the method: as §1
[6] = molecular target: Vascular endothelial growth factor receptor 2 (Homo sapiens) (UniProt P35968)
Chain of Vascular endothelial growth factor receptor 2 (Homo sapiens) (P35968 whole entry): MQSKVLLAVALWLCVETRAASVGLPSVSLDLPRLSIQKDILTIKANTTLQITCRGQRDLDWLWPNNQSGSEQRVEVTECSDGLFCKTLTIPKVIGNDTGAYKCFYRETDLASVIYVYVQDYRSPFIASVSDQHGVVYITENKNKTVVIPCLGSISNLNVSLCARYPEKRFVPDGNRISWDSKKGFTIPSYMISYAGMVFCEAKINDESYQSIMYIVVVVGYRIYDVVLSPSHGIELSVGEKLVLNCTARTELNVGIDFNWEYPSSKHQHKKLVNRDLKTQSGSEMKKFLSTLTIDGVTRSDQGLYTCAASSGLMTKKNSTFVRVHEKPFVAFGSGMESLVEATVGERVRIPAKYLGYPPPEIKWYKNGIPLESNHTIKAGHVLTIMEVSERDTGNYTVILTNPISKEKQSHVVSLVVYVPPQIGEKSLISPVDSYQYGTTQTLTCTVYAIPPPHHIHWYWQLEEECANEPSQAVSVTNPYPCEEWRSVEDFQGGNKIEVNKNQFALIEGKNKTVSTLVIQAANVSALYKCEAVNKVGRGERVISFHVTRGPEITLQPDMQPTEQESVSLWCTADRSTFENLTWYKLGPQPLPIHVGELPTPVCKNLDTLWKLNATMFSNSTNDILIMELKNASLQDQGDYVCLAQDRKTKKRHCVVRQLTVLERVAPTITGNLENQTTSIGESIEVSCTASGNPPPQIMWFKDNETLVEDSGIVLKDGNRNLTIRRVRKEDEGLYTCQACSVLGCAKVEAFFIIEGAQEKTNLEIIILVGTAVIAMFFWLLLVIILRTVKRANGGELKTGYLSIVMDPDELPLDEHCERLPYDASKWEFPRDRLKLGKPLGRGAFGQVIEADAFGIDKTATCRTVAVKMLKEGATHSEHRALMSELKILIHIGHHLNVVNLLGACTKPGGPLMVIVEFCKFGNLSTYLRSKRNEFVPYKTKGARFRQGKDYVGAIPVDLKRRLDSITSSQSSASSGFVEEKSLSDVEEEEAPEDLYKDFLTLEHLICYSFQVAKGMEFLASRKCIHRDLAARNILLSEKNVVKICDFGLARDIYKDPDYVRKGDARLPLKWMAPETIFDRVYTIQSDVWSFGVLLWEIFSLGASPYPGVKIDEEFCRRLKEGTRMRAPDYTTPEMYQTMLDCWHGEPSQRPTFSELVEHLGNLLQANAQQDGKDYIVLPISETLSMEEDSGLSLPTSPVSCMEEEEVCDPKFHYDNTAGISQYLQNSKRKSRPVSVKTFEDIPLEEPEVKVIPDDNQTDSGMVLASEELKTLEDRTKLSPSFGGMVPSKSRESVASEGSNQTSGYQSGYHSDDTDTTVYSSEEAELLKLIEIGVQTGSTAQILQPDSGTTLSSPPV

[7] = test system: HMEC-1; assay: Antiproliferative activity against HMEC1 cells incubated for 2 days by MTT assay; format: cell-based; settings: Homo sapiens, HMEC-1, 48 h; summary of the method: as §1
[8] = test system: HMEC-1; assay: Effect on VEGFR2 in HMEC1 cells assessed as membrane VEGFR2 level at 100 uM incubated for 24 hrs by flow cytometric analysis relative to control; format: functional, Homo sapiens
Summary of the method: (§2)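 HMEC-1 cells exposed 24 h to compound at 100 µM. Membrane VEGFR-2 measured on fixed cells stained with Alexa Fluor 647 anti-CD309; total VEGFR-2 measured after Triton X-100 permeabilization before fixation. Read by flow cytometry as % of DMSO control.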

[9] = test system: MCF7; assay: Antiproliferative activity against human MCF7 cells incubated for 2 days by MTT assay; format: functional, cell-based; settings: MCF7, 48 h; summary of the method: as §1
[10] = test system: HMEC-1; assay: Effect on VEGFR2 in HMEC1 cells assessed as total VEGFR2 level at 100 uM incubated for 24 hrs by flow cytometric analysis relative to control; format: functional, Homo sapiens; summary of the method: as §2
[11] = test system: A549; assay: Immunomodulatory activity in human A549 cells assessed as reduction in PD-L1 expression level at 100 uM incubated for 24 hrs by ELISA relative to control; format: functional; parameters: scale not given: the % may be the effect or the level left
Summary of the method: (§3)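 A549 cells (3·10⁵/well) treated 24 h with compound; final concentration 100 µM for some compounds and 15 µM for others per table footnote. Lysates protein-normalized by Bradford, and PD-L1 and c-Myc quantified by commercial ELISA kits as % of DMSO-treated cells. Mean ± SD of three experiments.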

[12] = test system: HMEC-1; assay: Antiangiogenic activity against HMEC1 cells assessed as inhibition of tube formation incubated for 20 hrs by matrigel based tube formation assay; format: functional, Homo sapiens
Summary of the method: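 HMEC-1 cells in EGM-2MV medium seeded at 2 x 10⁴ cells/well on Matrigel (10 mg/mL, gelled 30 min at 37°C) and attached for 30 min. Compounds were added at different concentrations and tube formation was assessed after 20 h at 37°C. The minimum concentration at which inhibition began was reported. Data representative of three experiments.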

[13] = test system: A549; assay: Effect on VEGFR2 in human A549 cells assessed as membrane VEGFR2 level at 10 uM incubated for 24 hrs by flow cytometric analysis relative to control; format: functional
Summary of the method: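 A549 cells incubated 24 h with compound at 10 µM. Membrane VEGFR-2 (fixed cells) and total VEGFR-2 (permeabilized or lysate) stained with Alexa Fluor 647 anti-CD309 and quantified by flow cytometry relative to DMSO control; mean ± SD of three experiments.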

[14] = test system: A549; assay: Immunomodulatory activity in human A549 cells assessed as reduction in c-Myc expression level at 100 uM incubated for 24 hrs by ELISA relative to control; format: functional; parameters: scale not given: the % may be the effect or the level left; summary of the method: as §3
[15] = test system: A549; assay: Induction of apoptosis in human A549 cells assessed as apoptotic cells at 100 uM incubated for 24 hrs by FITC-Annexin V staining based flow cytometric analysis (reference value: 20%); format: functional
[16] = test system: A549; assay: Effect on VEGFR2 in human A549 cells assessed as total VEGFR2 level at 10 uM incubated for 24 hrs by flow cytometric analysis relative to control; format: functional
[17] = test system: A549; assay: Antiproliferative activity against human A549 cells at 200 uM incubated for 24 hrs in presence of Jurkat T cells by trypan blue staining based Neubauer chamber method relative to control; format: functional
Summary of the method: (§4)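 Co-culture of 5 × 10⁴ tumor cells/well with 2 × 10⁵ PD-1-expressing Jurkat T cells in 1.5 mL, treated 24 h with compound at 200 µM. Supernatant discarded; tumor cells trypsinized, stained with trypan blue and living cells counted in a Neubauer chamber. Proliferation inhibition (%) attributable to Jurkat presence reported; representative of three experiments.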

[18] = test system: HT-29; assay: Antiproliferative activity against human HT-29 cells at 200 uM incubated for 24 hrs in presence of Jurkat T cells by trypan blue staining based Neubauer chamber method relative to control; format: functional; summary of the method: as §4
[19] = test system: HMEC-1; assay: Effect on VEGFR2 in HMEC1 cells assessed as total VEGFR2 level at 10 uM incubated for 24 hrs by flow cytometric analysis relative to control; format: functional, Homo sapiens
Summary of the method: (§5)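 HMEC-1 cells exposed 24 h to compound. Membrane VEGFR-2 measured on fixed cells stained with Alexa Fluor 647 anti-CD309; total VEGFR-2 measured on lysates or permeabilized cells. Read by flow cytometry as % of DMSO control; mean ± SD of three experiments.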

[20] = test system: HMEC-1; assay: Effect on VEGFR2 in HMEC1 cells assessed as membrane VEGFR2 level at 10 uM incubated for 24 hrs by flow cytometric analysis relative to control; format: functional, Homo sapiens; summary of the method: as §5

Row | SMILES | IC50 [1] | ΔTm [2] | IC50 [3] | IC50 [4] | IC50 [5] | ΔTm [6] | IC50 [7] | Activity [8] | IC50 [9] | Activity [10] | Activity [11] | MAC [12] | Activity [13] | Activity [14] | Activity [15] | Activity [16] | Activity [17] | Activity [18] | Activity [19] | Activity [20]
1 | COc1ccc(Cc2cn(CCNC(=O)Nc3cccc(C)c3)nn2)cc1 | > 200 µM | 2.55 °C | > 200 µM | > 200 µM | > 200 µM | 5.21 °C | > 200 µM | 76% | > 200 µM | 91% | 90% | – | – | – | – | – | – | – | – | –
2 | COc1ccc(CCc2cccc(NC(=O)Nc3ccccc3Cl)c2)cc1 | 69 µM | 2.25 °C | 24 µM | 20 µM | 90 µM | 16.2 °C | 48 µM | – | > 100 µM | – | 61% | 1 µM | 100% | 63% | 76% | 100% | – | – | – | –
3 | COc1ccc(Cc2cn(CCNC(=O)Nc3ccc(Cl)cc3)nn2)cc1 | > 200 µM | 1.93 °C | > 200 µM | > 200 µM | > 200 µM | 5.09 °C | > 200 µM | 90% | > 200 µM | 102% | 69% | 400 µM | – | 73% | – | – | 16% | 84% | – | –
4 | COc1ccc(/C=C\c2cccc(NC(=O)Nc3ccccc3Cl)c2)cc1 | 22 µM | – | 21 µM | 12 µM | 6.5 µM | – | 33 µM | – | 19 µM | – | 83% | 10 µM | 114% | – | 61% | 177% | – | – | – | –
5 | COc1ccc(Cc2cn(CCNC(=O)Nc3ccccc3C)nn2)cc1 | > 200 µM | 2.18 °C | > 200 µM | > 200 µM | > 200 µM | 9.98 °C | > 200 µM | 79% | > 200 µM | 100% | 82% | 200 µM | – | – | – | – | – | – | – | –
6 | COc1ccc(Cc2cn(CCNC(=O)Nc3ccc(C)cc3)nn2)cc1 | > 200 µM | 3.09 °C | > 200 µM | > 200 µM | > 200 µM | 3.68 °C | > 200 µM | 97% | > 200 µM | 90% | 66% | – | – | 70% | – | – | 6% | 22% | – | –
7 | COc1ccc(/C=C/c2cccc(NC(=O)Nc3ccccc3Cl)c2)cc1 | > 100 µM | 5.09 °C | 61 µM | 47 µM | 57 µM | 10.2 °C | > 100 µM | – | > 100 µM | – | 74% | 10 µM | 109% | – | 42% | 42% | – | – | 121% | 76%
8 | COc1ccc(CCc2cccc(NC(=O)Nc3ccc(Cl)cc3)c2)cc1 | 21 µM | 2.27 °C | > 200 µM | 1.5 µM | 1.8 µM | 10.2 °C | > 200 µM | – | 15.3 µM | – | 38% | 100 µM | 97% | 44% | 65% | 96% | 16% | – | – | –

Source: ChEMBL document CHEMBL4346668, “Novel multitarget inhibitors with antiangiogenic and immunomodulator properties” (Eur J Med Chem, 2019)
